The source made the active and inactive calls. The calls are words filed in the database; no cut-off is given here.
Tests used:
[1] = test system: Human immunodeficiency virus 1; assay: Inhibition of macrophage tropic HIV1 AD8 replication in monocyte-derived macrophages assessed as reduction in reverse transcriptase at 25 uM after 5 days by Western blotting; format: functional, organism-based
How it was run: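 Monocyte-derived macrophages from elutriated blood monocytes cultured 5–7 days in RPMI-1640 with 10% pooled human AB serum and M-CSF, then infected with 10^5 RT counts of M-tropic HIV-1 AD8 and treated with compound. Supernatants collected every 3 days for RT activity and p24 ELISA; three repeats.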

[2] = test system: Human immunodeficiency virus 1; assay: Inhibition of HIV1 replication in human MT4 cells assessed as p24 capsid protein level at 25 uM after 8 days by ELISA; format: functional, organism-based
How it was run: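 NL4-3 virus stock made by HeLa transfection, titred by RT assay. 4 × 10^6 MT4 cells (RPMI, 10% FBS) infected with 20,000 RT counts; compound added 4 hrs post infection. Half the medium replaced every 2 days with fresh medium holding the same compound level. Supernatants taken every 2 days over 8 days for p24 ELISA. Three repeats.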

Mus musculus = assay: Toxicity in BALB/c mouse assessed as tissue necrosis at 0.2 to 200 uM, ip administered […] relative to control; format: organism-based; conditions: in vivo, 840 h
How it was run: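 BALB/c mice, 8–10 weeks old, groups of 4, injected intraperitoneally twice weekly for 4 weeks with boluses calculated to give body distributions of 0.2, 2, 20 and 200 µM. Controls received saline or DMSO. Mice monitored 5 weeks in total, tail-vein blood weekly, then necropsy and multi-organ histology.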

MT4 = assay: Cytotoxicity against human MT4 cells at 1 to 100 uM after 6 days by colorimetric assay relative to control; format: cell-based; conditions: mt4, 144 h
How it was run: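 MT4 cells (4 × 10^6 in 2 ml, RPMI + 10% FBS) incubated with 1, 10 or 100 µM compound over 6 days; half the medium replaced every 2 days with fresh drug-containing medium. At each harvest 100 µl suspension incubated 2 hrs with WST-8, absorbance at 450 nm, compared with untreated cells.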

[3] = test system: Human immunodeficiency virus 1; assay: Inhibition of HIV1 replication in human MT4 cells assessed as reduction in reverse transcriptase production at 10 uM; format: functional, organism-based
How it was run: (§1)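 MT4 cells (4 × 10^6, RPMI + 10% FBS) infected with 20,000 RT counts of NL4-3 (HeLa-transfection stock); compound added 4 hrs post-infection. Half the medium replaced every 2 days with drug-containing medium; supernatants collected every 2 days up to day 8 and assayed for RT activity (also p24 ELISA). Three independent experiments.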

[4] = test system: Human immunodeficiency virus 1; assay: Inhibition of macrophage tropic HIV1 AD8 replication in monocyte-derived macrophages p24 capsid protein level at 25 uM after 5 days by ELISA; format: functional, organism-based
How it was run: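 Elutriated blood monocytes cultured 5–7 days in RPMI-1640 with 10% pooled human AB serum and M-CSF to give macrophages. Infected on day 5 with 100,000 RT counts of HIV-1 AD8 (stock from HeLa transfection) and treated with compound. Supernatants collected every 3 days for p24 ELISA. Three repeats.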

[5] = test system: Human immunodeficiency virus 1; assay: Antiviral activity against HIV1 transfected in human HeLa cells assessed as reduction of p24 viral protein synthesis at 25 uM; format: functional, organism-based
How it was run: (§2)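 HeLa cells transfected with 2µg pNL4-3 proviral clone; compound 25 µM added 3 hrs post-transfection. Lysates prepared 24 hrs later; viral proteins detected by Western blotting with anti-HIV-1 patient IgG (hyperimmune patient serum).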

[6] = test system: Human immunodeficiency virus 1; assay: Inhibition of HIV1 replication in human MT4 cells assessed as reduction in reverse transcriptase at 25 uM after 8 days by Western blotting; format: functional, organism-based; how it was run: as §1
[7] = molecular target: ATP-dependent RNA helicase DDX3X (Homo sapiens) (UniProt O00571); assay: Inhibition of ATP dependent RNA unwinding activity of human RNA helicase DDX3
Sequence of ATP-dependent RNA helicase DDX3X (Homo sapiens) (O00571 2-662 limits assumed): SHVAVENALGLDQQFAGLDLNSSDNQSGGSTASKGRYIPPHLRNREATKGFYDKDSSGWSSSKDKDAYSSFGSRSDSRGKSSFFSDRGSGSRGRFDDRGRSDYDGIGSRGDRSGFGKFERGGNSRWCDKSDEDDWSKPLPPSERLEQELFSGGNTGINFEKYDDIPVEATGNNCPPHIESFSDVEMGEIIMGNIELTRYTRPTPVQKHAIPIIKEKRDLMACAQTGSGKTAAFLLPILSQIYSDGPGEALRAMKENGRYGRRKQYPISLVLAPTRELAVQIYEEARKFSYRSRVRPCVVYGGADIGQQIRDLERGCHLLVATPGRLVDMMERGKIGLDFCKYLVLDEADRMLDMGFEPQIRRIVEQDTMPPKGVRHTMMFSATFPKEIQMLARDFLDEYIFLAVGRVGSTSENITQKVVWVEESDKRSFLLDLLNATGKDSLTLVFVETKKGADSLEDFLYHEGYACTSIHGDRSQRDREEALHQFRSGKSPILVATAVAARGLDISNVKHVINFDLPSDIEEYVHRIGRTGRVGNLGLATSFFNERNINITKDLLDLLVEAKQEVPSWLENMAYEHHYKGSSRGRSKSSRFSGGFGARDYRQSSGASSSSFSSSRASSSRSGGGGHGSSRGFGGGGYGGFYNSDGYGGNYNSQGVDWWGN
How it was run: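 Partially double-stranded RNA: 120-nt T3 transcript from KpnI-cut pBluescript hybridized (95 °C, 20 min) to complementary [α-32P]UTP-labelled T7 transcript from EcoRI-cut vector. Products resolved on 10% polyacrylamide gel, phosphorimaging.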

[8] = test system: Human immunodeficiency virus 1; assay: Antiviral activity against HIV1 transfected in human HeLa cells assessed as reduction of p55 viral protein synthesis at 25 uM; format: functional, organism-based; how it was run: as §2

Structure (SMILES) | Activity [1] | Activity [2] | Activity (Mus musculus) | Activity (MT4) | Activity [3] | Activity [4] | Activity [5] | Activity [6] | Activity [7] | Activity [8]
CCCCCCCCCCCCCCCCCCNc1nc(=O)c2ncn([C@@H]3O[C@H](CO)[C@@H](O)[C@H]3O)c2c(=O)[nH]1 | Active | Active | Non-toxic | Non-toxic | Active | Active | Active | Active | Active | Active
CCCCCCCCCCCCCCCCCCNc1nc(=O)c2c(ncn2[C@@H]2C[C@@H](O)[C@H](CO)O2)c(=O)[nH]1 | Active | Active | Non-toxic | Non-toxic | Active | Active | Active | Active | Active | Active
